Consider 32 compounds from ChEMBL document CHEMBL1141100, “Design and synthesis of specific probes for human 5-HT4 receptor dimerization studies” (J Med Chem, 2005).

The target in assay [1] is T1, 5-hydroxytryptamine receptor 4 (Homo sapiens, UniProt Q13639). Kind of assay: Percent cAMP production in C6 glial cells expressing human 5-hydroxytryptamine 4 receptor. Type of assay: functional, cell-based. The procedure, abridged: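 Confluent C6 cells stably expressing human 5-HT4(e) receptor were serum-starved 4 h, then preincubated 15 min with 5 mM theophylline and 10 μM pargyline. Compounds (seven concentrations, 10^-10 to 10^-5) and/or 5-HT (1 μM) were added for 15 min at 37 °C. Stopped with 20% perchloric acid, neutralized, and cAMP measured by radioimmunoassay.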
In general terms: Cyclic AMP is a second messenger, typically raised through Gs and lowered through Gi signalling.

The target of assay [2] is T1, 5-hydroxytryptamine receptor 4. Kind of assay: Binding affinity for 5-HT4 receptor using [3H]GR-113808.

What is called Ki is the dissociation constant of the complex between target and ligand, obtained from inhibition or displacement.

T1 sequence (Q13639 whole entry): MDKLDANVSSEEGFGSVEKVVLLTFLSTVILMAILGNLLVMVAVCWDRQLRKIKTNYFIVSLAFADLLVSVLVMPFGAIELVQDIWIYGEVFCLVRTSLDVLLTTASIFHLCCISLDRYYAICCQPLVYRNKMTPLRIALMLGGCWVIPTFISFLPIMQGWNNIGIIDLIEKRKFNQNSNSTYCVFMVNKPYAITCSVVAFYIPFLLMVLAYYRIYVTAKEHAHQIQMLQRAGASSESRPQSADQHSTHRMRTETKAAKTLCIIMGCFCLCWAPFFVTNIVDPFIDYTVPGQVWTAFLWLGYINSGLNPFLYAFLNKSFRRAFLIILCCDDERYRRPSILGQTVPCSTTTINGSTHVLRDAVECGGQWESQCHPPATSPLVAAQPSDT

As for `COc1cc(N)c(Cl)cc1C(=O)OCCN1CCC(NC(=O)CCC(=O)NC2CCN(CCOC(=O)c3cc(Cl)c(N)cc3OC)CC2)CC1`, the cAMP in assay [1] was 47%. In assay [2], this compound gave a Ki of 21 nM.
`COc1cc(N)c(Cl)cc1C(=O)OCCN1CCC(NC(=O)CCCCCCCCCCN)CC1`: in assay [1], the cAMP turned out to be 50%. In assay [2], the Ki turned out to be 13 nM.
For `COc1cc(N)c(Cl)cc1C(=O)OCCN1CCC(NC(=O)CCCCCCCCCCN(CCCCCCCCCCC(=O)NC2CCN(CCOC(=O)c3cc(Cl)c(N)cc3OC)CC2)CC(=O)NCC2CCNCC2)CC1`, in that order: 10% and 50 nM.
For `COc1cc(N)c(Cl)cc1C(=O)OCCN1CCC(C(=O)NCCCCCCCCCCNC(=O)C2CCN(CCOC(=O)c3cc(Cl)c(N)cc3OC)CC2)CC1`, in that order: 8% and 8 nM.
In turn, `COc1cc(N)c(Cl)cc1C(=O)OCCN1CCN(C(=O)CCCCCC(=O)N2CCN(CCOC(=O)c3cc(Cl)c(N)cc3OC)CC2)CC1` returned an inhibition constant Ki in assay [2] of 488 nM.
Take `COc1cc(N)c(Cl)cc1C(=O)OCCN1CCC(CCNC(=O)CCCCCCCCCCC(=O)NCCC2CCN(CCOC(=O)c3cc(Cl)c(N)cc3OC)CC2)CC1`: in assay [1], the cAMP turned out to be 6%. The compound also showed a Ki in assay [2] of 9 nM.
`COc1cc(N)c(Cl)cc1C(=O)OCCN1CCC(CNC(=O)CCCC(=O)NCC2CCN(CCOC(=O)c3cc(Cl)c(N)cc3OC)CC2)CC1` showed a cAMP in assay [1] of 20%. In addition, the Ki in assay [2] came to 13 nM.
Turning to `COc1cc(N)c(Cl)cc1C(=O)OCCN1CCC(CNC(=O)CCC(=O)NCC2CCN(CCOC(=O)c3cc(Cl)c(N)cc3OC)CC2)CC1`, the cAMP in assay [1] was 16%. Besides, the Ki in assay [2] is 7 nM.
Compound `COc1cc(N)c(Cl)cc1C(=O)OCCN1CCC(NC(=O)CCCCCCCCCCC(=O)NC2CCN(CCOC(=O)c3cc(Cl)c(N)cc3O)CC2)CC1` returned a cAMP in assay [1] of 20%. This compound had a Ki in assay [2] of 16 nM.
`COc1cc(N)c(Cl)cc1C(=O)OCCN1CCC(C(=O)NCCCCCNC(=O)C2CCN(CCOC(=O)c3cc(Cl)c(N)cc3OC)CC2)CC1` gave a cAMP in assay [1] of 5%. The Ki in assay [2] was 5 nM.
For `COc1cc(N)c(Cl)cc1C(=O)OCCN1CCC(C(=O)NCCCNC(=O)C2CCN(CCOC(=O)c3cc(Cl)c(N)cc3OC)CC2)CC1`, in that order: 13% and 13 nM.
`COc1cc(N)c(Cl)cc1C(=O)OCCN1CCC(C(=O)NCCOCCOCCNC(=O)C2CCN(CCOC(=O)c3cc(Cl)c(N)cc3OC)CC2)CC1` yielded a cAMP in assay [1] of 3%. In addition, the Ki in assay [2] was 3 nM.
The compound `COc1cc(N)c(Cl)cc1C(=O)OCCN1CCC(NC(=O)CCCCCNC(=O)C2CCN(CCOC(=O)c3cc(Cl)c(N)cc3OC)CC2)CC1` registered a cAMP in assay [1] of 46%. In assay [2], the Ki came to 7 nM.
Consider `COc1cc(N)c(Cl)cc1C(=O)OCCN1CCC(NC(=O)CCCCCCCCCCNc2nc(NCCCCCCCCCCC(=O)NC3CCN(CCOC(=O)c4cc(Cl)c(N)cc4OC)CC3)nc(NCc3ccccc3)n2)CC1`, for which the cAMP in assay [1] came out at 12%. In assay [2], this compound showed a Ki of 113 nM.
`COc1cc(N)c(Cl)cc1C(=O)OCCN1CCCCC1`: the cAMP in assay [1] worked out at 45%.
As for `COc1cc(N)c(Cl)cc1C(=O)OCCN1CCC(CNC(=O)CCCCCC(=O)NCC2CCN(CCOC(=O)c3cc(Cl)c(N)cc3OC)CC2)CC1`, the cAMP in assay [1] is 20%. Further, the affinity in assay [2], expressed as Ki, was 26 nM.
The matching figures for `COc1cc(N)c(Cl)cc1C(=O)OCCN1CCC(NC(=O)CCCCCC(=O)NC2CCN(CCOC(=O)c3cc(Cl)c(N)cc3OC)CC2)CC1`: 26% and 9 nM.
`COc1cc(N)c(Cl)cc1C(=O)OCCN1CCC(CCNC(=O)CCCC(=O)NCCC2CCN(CCOC(=O)c3cc(Cl)c(N)cc3OC)CC2)CC1` yielded a cAMP in assay [1] of 24%.
In the case of `COc1cc(N)c(Cl)cc1C(=O)OCCN1CCC(CNC(=O)CCCCCCCCCCC(=O)NCC2CCN(CCOC(=O)c3cc(Cl)c(N)cc3OC)CC2)CC1`, in assay [1], the cAMP stood at 21%. For the same compound, in assay [2], the Ki amounted to 22 nM.
`COc1cc(N)c(Cl)cc1C(=O)OCCN1CCC(NC(=O)CCNC(=O)C2CCN(CCOC(=O)c3cc(Cl)c(N)cc3OC)CC2)CC1` yielded a cAMP in assay [1] of 10%. In assay [2], this compound had an inhibition constant Ki of 24 nM.
`COc1cc(N)c(Cl)cc1C(=O)OCCN1CCC(C(=O)NCc2cccc(CNC(=O)C3CCN(CCOC(=O)c4cc(Cl)c(N)cc4OC)CC3)c2)CC1` displayed a cAMP in assay [1] of 16%. This compound returned a Ki in assay [2] of 5 nM.
As for `COc1cc(N)c(Cl)cc1C(=O)OCCN1CCC(CCNC(=O)CCC(=O)NCCC2CCN(CCOC(=O)c3cc(Cl)c(N)cc3OC)CC2)CC1`, in assay [1], the cAMP came to 15%. The compound also showed a Ki in assay [2] of 5 nM.
The matching figures for `COc1cc(N)c(Cl)cc1C(=O)OCCN1CCC(C(=O)NCCCOCCOCCOCNC(=O)C2CCN(CCOC(=O)c3cc(Cl)c(N)cc3OC)CC2)CC1`: 0% and 6 nM.
For the compound `COc1cc(N)c(Cl)cc1C(=O)OCCN1CCC(NC(=O)CCCC(=O)NC2CCN(CCOC(=O)c3cc(Cl)c(N)cc3OC)CC2)CC1`, the cAMP in assay [1] was 32%. In assay [2], the affinity, expressed as Ki, was 5 nM.
For `COc1cc(N)c(Cl)cc1C(=O)OCCN1CCC(NC(=O)CCc2ccc3c(c2)oc2cc(CCC(=O)NC4CCN(CCOC(=O)c5cc(Cl)c(N)cc5OC)CC4)ccc23)CC1`, in that order: 23% and 47 nM.
As to `COc1cc(N)c(Cl)cc1C(=O)OCCN1CCC(C(=O)NCCOCCNC(=O)C2CCN(CCOC(=O)c3cc(Cl)c(N)cc3OC)CC2)CC1`, the cAMP in assay [1] worked out at 0%. In assay [2], the Ki was 19 nM.
`COc1cc(N)c(Cl)cc1C(=O)OCCN1CCC(NC(=O)CCCCCCCCCCNC(=O)C2CCN(CCOC(=O)c3cc(Cl)c(N)cc3OC)CC2)CC1` had a cAMP in assay [1] of 5%. The inhibitory constant (Ki) in assay [2] amounted to 20 nM.
The matching figures for `COc1cc(N)c(Cl)cc1C(=O)OCCN1CCC(CCNC(=O)CCCCCC(=O)NCCC2CCN(CCOC(=O)c3cc(Cl)c(N)cc3OC)CC2)CC1`: 31% and 11 nM.
For `COc1cc(N)c(Cl)cc1C(=O)OCCN1CCC(NC(=O)CCCNC(=O)C2CCN(CCOC(=O)c3cc(Cl)c(N)cc3OC)CC2)CC1`, in that order: 42% and 31 nM.
The compound `COc1cc(N)c(Cl)cc1C(=O)OCCN1CCN(C(=O)CCCCCCCCCCC(=O)N2CCN(CCOC(=O)c3cc(Cl)c(N)cc3OC)CC2)CC1` yielded an inhibition constant Ki in assay [2] of 200 nM.
The compound `COc1cc(N)c(Cl)cc1C(=O)OCCN1CCC(NC(=O)CCCCCCCCCCC(=O)NC2CCN(Cc3ccccc3)CC2)CC1` registered a cAMP in assay [1] of 35%. In addition, the Ki in assay [2] was determined as 14 nM.
For `COc1cc(N)c(Cl)cc1C(=O)OCCN1CCC(C(=O)NCCNC(=O)C2CCN(CCOC(=O)c3cc(Cl)c(N)cc3OC)CC2)CC1`, in that order: 3% and 37 nM.
